# Results as given in ChEMBL document CHEMBL4371014, “Novel Allosteric Ligands of γ-Aminobutyric Acid Transporter 1 (GAT1) by MS Based Screening of Pseudostatic Hydrazone Libraries” (J Med Chem, 2018).
# Target: Sodium- and chloride-dependent GABA transporter 1 (Mus musculus) (UniProt P31648)
# Assay: Inhibition of NO711 binding to mouse GAT1 expressed in HEK293 cell membranes assessed as residual binding at 1 uM preincubated for 4 hrs followed by NO711 addition and measured after 40 mins by LC-ESI-MS/MS analysis relative to control
# How it was run: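 Single hydrazones formed in situ in the presence of mouse GAT1 from one aldehyde (1.0 µM) and hydrazine (200 µM). Formation ran 4 h, then NO711 MS marker was added for 40 min. Specifically bound NO711 was freed from the target and quantified by LC-ESI-MS/MS. Results are % remaining specific binding, means±SD of four replicates.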
row,SMILES,Activity [%]
1,COc1cc(C=O)cc(OC)c1O,99
2,COc1cc(F)ccc1-c1ccccc1C=O,101
3,COc1ccc(C=O)cc1,98
4,COc1ccc(F)cc1-c1ccccc1C=O,108
5,COc1cccc(F)c1-c1ccccc1C=O,112
6,COc1ccccc1C=O,108
7,Cc1ccc(-c2cccc(C=O)c2)cc1,104
8,Cc1ccc(-c2ccsc2C=O)c(C)c1,124
9,Cc1ccc(-c2ccsc2C=O)cc1,109
10,Cc1cccc2cc(C=O)c(Cl)nc12,103
11,Cc1ccccc1-c1ccsc1C=O,93
12,Cc1ccsc1-c1ccccc1C=O,105
13,Cc1ccsc1-c1sc(C=O)cc1C,106
14,Cn1c(C=O)ccc1-c1ccc(Cl)cc1,101
15,Cn1cnnc1Sc1ccc(C=O)o1,86
16,Nc1ncc(-c2ccccc2C=O)cn1,121
17,O=Cc1cc(Br)co1,126
18,O=Cc1ccc(-c2cc(C(F)(F)F)cc(C(F)(F)F)c2)o1,103
19,O=Cc1ccc(-c2cc(C(F)(F)F)ccc2Cl)o1,88
20,O=Cc1ccc(-c2ccc(Br)cc2)o1,97
21,O=Cc1ccc(-c2ccc(C(F)(F)F)cc2Cl)o1,98
22,O=Cc1ccc(-c2ccc(Cl)cc2)o1,75
23,O=Cc1ccc(-c2ccc(Cl)cc2)s1,107
24,O=Cc1ccc(-c2ccc(Cl)cc2Cl)o1,97
25,O=Cc1ccc(-c2ccc(Cl)cc2F)o1,97

row,SMILES,Activity [%]
1,O=Cc1ccc(-c2ccc(Cl)cc2[N+](=O)[O-])o1,72
2,O=Cc1ccc(-c2ccc(F)c(C(F)(F)F)c2)o1,99
3,O=Cc1ccc(-c2cccc(C(F)(F)F)c2)o1,70
4,O=Cc1ccc(-c2cccc(Cl)c2)o1,103
5,O=Cc1ccc(-c2cccc3ccccc23)o1,92
6,O=Cc1ccc(-c2ccccc2)[nH]1,98
7,O=Cc1ccc(-c2ccccc2)o1,82
8,O=Cc1ccc(-c2ccccc2)s1,112
9,O=Cc1ccc(-c2ccccc2Br)o1,129
10,O=Cc1ccc(-c2ccccc2C(F)(F)F)o1,90
11,O=Cc1ccc(-c2ccccc2Cl)o1,99
12,O=Cc1ccc(-c2ccccc2OC(F)(F)F)o1,88
13,O=Cc1ccc(-c2ccn[nH]2)o1,93
14,O=Cc1ccc(Br)o1,127
15,O=Cc1ccc(C#Cc2ccccc2)s1,90
16,O=Cc1ccc(I)o1,115
17,O=Cc1ccc([N+](=O)[O-])cc1,113
18,O=Cc1ccc2ccccc2n1,114
19,O=Cc1ccc[nH]1,107
20,O=Cc1cccc(-c2ccc(Cl)cc2)c1,108
21,O=Cc1cccc(-c2ccc(F)cc2)c1,122
22,O=Cc1cccc(-c2ccccc2)c1,111
23,O=Cc1cccc(Oc2ccccc2)c1,109
24,O=Cc1ccccc1-c1cc(F)cc(F)c1,112
25,O=Cc1ccccc1-c1cc(F)ccc1F,98

row,SMILES,Activity [%]
1,O=Cc1ccccc1-c1ccc(F)cc1F,97
2,O=Cc1ccccc1-c1cccc(F)c1F,107
3,O=Cc1ccccc1-c1cccnc1,119
4,O=Cc1ccccc1-c1cccs1,107
5,O=Cc1ccccc1-c1ccsc1,106
6,O=Cc1ccccc1-n1cccc1,92
7,O=Cc1cccn1-c1ccc(C(F)(F)F)cc1,87
8,O=Cc1ccco1,107
9,O=Cc1cccs1,118
10,O=Cc1ccnc2ccccc12,100
11,O=Cc1cnc(-c2ccc3ccccc3c2)nc1,110
12,O=Cc1cnc(-c2cccc3ccccc23)nc1,124
13,O=Cc1cnc(-c2ccccc2)nc1,113
14,O=Cc1cnc(-c2ccccc2F)nc1,116
15,O=Cc1cnc(-c2ccccn2)nc1,106
16,O=Cc1cnc(-c2ccco2)nc1,118
17,O=Cc1cnc(-c2cccs2)nc1,103
18,O=Cc1cnc(N2CCCCC2)nc1,108
19,O=Cc1cnc(NCc2ccccc2)nc1,118
20,O=Cc1cnc(SCc2ccccc2)nc1,116
21,O=Cc1cncnc1,118
22,O=Cc1csc2ccccc12,77
23,O=Cc1sccc1-c1ccc(C(F)(F)F)cc1C(F)(F)F,129
24,O=Cc1sccc1-c1ccc(Cl)cc1,113
25,O=Cc1sccc1-c1ccc(Cl)cc1Cl,116

row,SMILES,Activity [%]
1,O=Cc1sccc1-c1ccc(F)cc1F,118
2,O=Cc1sccc1-c1ccccc1,113
3,O=Cc1sccc1-c1ccccc1Cl,121
4,O=Cc1sccc1-c1ccccc1F,121
5,O=Cc1sccc1-n1cccc1,82
6,COc1cc(F)ccc1-c1ccccc1/C=N/NC[C@@H]1CNC[C@H](C(=O)O)C1 (racemic),80
7,COc1ccc(/C=N/NC[C@@H]2CNC[C@H](C(=O)O)C2)cc1 (racemic),85
8,COc1ccc(F)cc1-c1ccccc1/C=N/NC[C@@H]1CNC[C@H](C(=O)O)C1 (racemic),72
9,COc1cccc(F)c1-c1ccccc1/C=N/NC[C@@H]1CNC[C@H](C(=O)O)C1 (racemic),70
10,COc1ccccc1/C=N/NC[C@@H]1CNC[C@H](C(=O)O)C1 (racemic),85
11,Cc1ccc(-c2ccsc2/C=N/NC[C@@H]2CNC[C@H](C(=O)O)C2)c(C)c1 (racemic),80
12,Cc1ccsc1-c1sc(/C=N/NC[C@@H]2CNC[C@H](C(=O)O)C2)cc1C (racemic),74
13,O=C(O)[C@H]1CNC[C@@H](CN/N=C/c2ccc(-c3ccc(Cl)cc3)o2)C1 (racemic),56
14,O=C(O)[C@H]1CNC[C@@H](CN/N=C/c2ccc(-c3ccc(Cl)cc3Cl)o2)C1 (racemic),40
15,O=C(O)[C@H]1CNC[C@@H](CN/N=C/c2ccc(-c3ccc(Cl)cc3F)o2)C1 (racemic),67
16,O=C(O)[C@H]1CNC[C@@H](CN/N=C/c2ccc(-c3ccc(Cl)cc3[N+](=O)[O-])o2)C1 (racemic),37
17,O=C(O)[C@H]1CNC[C@@H](CN/N=C/c2ccc(-c3ccc(F)c(C(F)(F)F)c3)o2)C1 (racemic),36
18,O=C(O)[C@H]1CNC[C@@H](CN/N=C/c2ccc(-c3cccc(C(F)(F)F)c3)o2)C1 (racemic),38
19,O=C(O)[C@H]1CNC[C@@H](CN/N=C/c2ccc(-c3cccc(Cl)c3)o2)C1 (racemic),46
20,O=C(O)[C@H]1CNC[C@@H](CN/N=C/c2ccc(-c3ccccc3)o2)C1 (racemic),68
21,O=C(O)[C@H]1CNC[C@@H](CN/N=C/c2ccc(-c3ccccc3C(F)(F)F)o2)C1 (racemic),49
22,O=C(O)[C@H]1CNC[C@@H](CN/N=C/c2ccc(-c3ccccc3Cl)o2)C1 (racemic),48
23,O=C(O)[C@H]1CNC[C@@H](CN/N=C/c2ccc(-c3ccccc3OC(F)(F)F)o2)C1 (racemic),66
24,O=C(O)[C@H]1CNC[C@@H](CN/N=C/c2ccc(-c3ccn[nH]3)o2)C1 (racemic),81
25,O=C(O)[C@H]1CNC[C@@H](CN/N=C/c2ccc(C#Cc3ccccc3)s2)C1 (racemic),51

row,SMILES,Activity [%]
1,O=C(O)[C@H]1CNC[C@@H](CN/N=C/c2ccc([N+](=O)[O-])cc2)C1 (racemic),83
2,O=C(O)[C@H]1CNC[C@@H](CN/N=C/c2ccc3ccccc3n2)C1 (racemic),81
3,O=C(O)[C@H]1CNC[C@@H](CN/N=C/c2cccc(-c3ccccc3)c2)C1 (racemic),52
4,O=C(O)[C@H]1CNC[C@@H](CN/N=C/c2cccc(Oc3ccccc3)c2)C1 (racemic),46
5,O=C(O)[C@H]1CNC[C@@H](CN/N=C/c2ccccc2-c2cc(F)cc(F)c2)C1 (racemic),90
6,O=C(O)[C@H]1CNC[C@@H](CN/N=C/c2ccccc2-c2cc(F)ccc2F)C1 (racemic),73
7,O=C(O)[C@H]1CNC[C@@H](CN/N=C/c2ccccc2-c2ccc(F)cc2F)C1 (racemic),66
8,O=C(O)[C@H]1CNC[C@@H](CN/N=C/c2ccccc2-c2cccc(F)c2F)C1 (racemic),58
9,O=C(O)[C@H]1CNC[C@@H](CN/N=C/c2ccccc2-c2cccnc2)C1 (racemic),93
10,O=C(O)[C@H]1CNC[C@@H](CN/N=C/c2ccccc2-c2cccs2)C1 (racemic),87
11,O=C(O)[C@H]1CNC[C@@H](CN/N=C/c2ccccc2-n2cccc2)C1 (racemic),91
12,O=C(O)[C@H]1CNC[C@@H](CN/N=C/c2cccn2-c2ccc(C(F)(F)F)cc2)C1 (racemic),75
13,O=C(O)[C@H]1CNC[C@@H](CN/N=C/c2ccnc3ccccc23)C1 (racemic),74
14,O=C(O)[C@H]1CNC[C@@H](CN/N=C/c2csc3ccccc23)C1 (racemic),82
15,O=C(O)[C@H]1CNC[C@@H](CN/N=C/c2sccc2-c2ccc(C(F)(F)F)cc2C(F)(F)F)C1 (racemic),88
16,O=C(O)[C@H]1CNC[C@@H](CN/N=C/c2sccc2-c2ccc(Cl)cc2)C1 (racemic),80
17,O=C(O)[C@H]1CNC[C@@H](CN/N=C/c2sccc2-c2ccc(Cl)cc2Cl)C1 (racemic),81
18,O=C(O)[C@H]1CNC[C@@H](CN/N=C/c2sccc2-c2ccc(F)cc2F)C1 (racemic),80
19,O=C(O)[C@H]1CNC[C@@H](CN/N=C/c2sccc2-c2ccccc2)C1 (racemic),85
20,O=C(O)[C@H]1CNC[C@@H](CN/N=C/c2sccc2-c2ccccc2Cl)C1 (racemic),84
21,O=C(O)[C@H]1CNC[C@@H](CN/N=C/c2sccc2-c2ccccc2F)C1 (racemic),84
22,O=C(O)[C@H]1CNC[C@@H](CN/N=C/c2sccc2-n2cccc2)C1 (racemic),86
